For assay [1], the target named is T1, DNA topoisomerase 1 (Homo sapiens) (UniProt P11387).
T1 sequence (whole entry): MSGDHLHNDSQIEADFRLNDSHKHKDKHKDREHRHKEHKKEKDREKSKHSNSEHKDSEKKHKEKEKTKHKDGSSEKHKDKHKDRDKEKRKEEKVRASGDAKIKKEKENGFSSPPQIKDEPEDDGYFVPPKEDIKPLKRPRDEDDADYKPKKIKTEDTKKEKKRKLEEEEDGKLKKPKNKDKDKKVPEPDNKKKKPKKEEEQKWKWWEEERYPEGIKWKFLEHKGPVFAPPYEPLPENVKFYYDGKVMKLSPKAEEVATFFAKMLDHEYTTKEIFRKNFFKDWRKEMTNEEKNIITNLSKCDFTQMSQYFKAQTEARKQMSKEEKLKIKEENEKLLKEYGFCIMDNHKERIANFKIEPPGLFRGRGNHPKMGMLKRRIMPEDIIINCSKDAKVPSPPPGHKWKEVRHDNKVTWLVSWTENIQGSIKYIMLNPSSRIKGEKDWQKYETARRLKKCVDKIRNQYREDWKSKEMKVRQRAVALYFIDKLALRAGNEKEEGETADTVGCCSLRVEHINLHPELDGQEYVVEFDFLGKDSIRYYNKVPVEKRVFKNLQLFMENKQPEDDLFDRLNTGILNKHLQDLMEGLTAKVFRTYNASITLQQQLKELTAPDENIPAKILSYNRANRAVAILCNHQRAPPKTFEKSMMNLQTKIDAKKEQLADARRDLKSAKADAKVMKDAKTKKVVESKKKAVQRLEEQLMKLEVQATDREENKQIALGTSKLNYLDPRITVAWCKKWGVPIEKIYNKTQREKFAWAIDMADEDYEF
Put plainly: Inhibition of DNA topoisomerase 1-mediated supercoiled Escherichia coli pBR322 DNA relaxation at 1 to 50 uM by UV transilluminator analysis. An outline of the steps:
(§1)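 Purified topoisomerase I was incubated with supercoiled DNA, and inhibition of relaxation by the enzyme was scored. Compounds were tested at concentrations ranging from 1 to 500 μM; an initial screen was run at 500 μM and active compounds were retested at lower concentrations.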

The target of assay [2] is T1, DNA topoisomerase 1 (Homo sapiens). Nature of the assay: Inhibition of DNA topoisomerase 1-mediated supercoiled Escherichia coli pBR322 DNA relaxation at 100 uM by UV transilluminator analysis. The following applies: 500 uM; in the assay text read “500 uM” for “100 uM”. An outline of the steps:
as §1

In the next assay the test system is A549. Put plainly: Cytotoxicity against human A549 cells after 3 days by MTT assay. The format is functional, cell-based.
For the next assay, the system named is LoVo. Put plainly: Cytotoxicity against human LoVo cells after 3 days by MTT assay. The format is functional, cell-based. (Tetrazolium assays rely on reduction of a dye to a coloured formazan, in cell work by metabolically active cells.)
The test system of the next assay is MDA-MB-435. Put plainly: Cytotoxicity against human MDA-MB-435 cells after 3 days by MTT assay. The format is functional, cell-based.
A further assay relates to HCT-116. Nature of the assay: Cytotoxicity against human HCT116 cells after 3 days by MTT assay. The format is functional, cell-based. The settings on record: HCT-116, 72 h.
The target of assay [3] is T1, DNA topoisomerase 1 (Homo sapiens). Nature of the assay: Inhibition of DNA topoisomerase 1-mediated supercoiled Escherichia coli pBR322 DNA relaxation at 10 uM by UV transilluminator analysis. An outline of the steps:
as §1

The target is the same in assay [4]. Nature of the assay: Inhibition of DNA topoisomerase 1-mediated supercoiled Escherichia coli pBR322 DNA relaxation by UV transilluminator analysis. The method in brief:
as §1

The mark [5] stands for this setting: Homo sapiens, A549, 72 h, read-out: IC50.
The mark [6] stands for this setting: Homo sapiens, LoVo, 72 h, read-out: IC50.
Where [7] appears, read: Homo sapiens, MDA-MB-435, 72 h, read-out: IC50.

Calls of active or inactive are those of the source. The calls are words filed in the database; no cut-off is given here.

`CCCNC(=O)Cn1c2ccccc2[n+]2nc3c(cc12)-c1cccc2cccc-3c12`: the inhibition result in assay [1] and in assay [2] was “Active” in each case. Moreover, the values for the IC50 with A549 (setting [5]), in the assay with LoVo (setting [6]) and with MDA-MB-435 (setting [7]) were 37 µM, 26 µM and 77 µM, respectively.
Take `Cc1ccc(-c2csc3nc4c5ccccc5c(Cl)nn4c(=O)c23)cc1C`: the inhibition result in assay [2] is “Active”. Further, the concentration for half-maximal inhibition (IC50) (commonly the concentration that gives 50% inhibition) is “Not Active” with A549 (a549), 190 µM with LoVo (setting [6]) and “Not Active” in the assay with MDA-MB-435 (mda-mb-435).
Turning to `CN1c2ccccc2C(=O)N2CCc3c(n(C(=O)c4ccc(Cl)cc4)c4ccccc34)C21` (centres undefined), in assay [2], the inhibition entry was “Active”. Besides, the IC50 came out at 0.86 µM in the assay with A549 (setting [5]), 0.049 µM with MDA-MB-435 (setting [7]) and 2.6 µM in the assay on HCT-116.
In the case of `Cc1ccc(S(=O)(=O)c2cc3c(c4nsnc24)C(=O)c2ccccc2C3=O)cc1`, the inhibition result in assay [3] and in assay [2] was “Active” throughout. Besides, in assay [4], the inhibition result was “Dose-dependent effect”. Further, the IC50 in the assay on A549 (setting [5]) worked out at 0.5 µM; in the assay with LoVo (setting [6]), 43 µM; in the assay with MDA-MB-435 (setting [7]), 25 µM.
In the case of `CCCOc1ccc(-c2nc3s/c(=C4\C(=O)N(CC(=O)O)c5ccccc54)c(=O)n3n2)cc1`, the inhibition result in assay [3] and in assay [2] was “Active” throughout. The inhibition result in assay [4] is “Dose-dependent effect”. In addition, the IC50 entry with A549 (a549), in the assay with LoVo (lovo) and in the assay with MDA-MB-435 (mda-mb-435) was “Not Active” throughout.
`Nc1ccccc1Sc1ccc2c(=O)n3c4ccccc4nc3c3cccc1c23`: in assay [2], the inhibition result is “Active”. The IC50 entry in the assay on A549 (a549), in the assay on LoVo (lovo) and in the assay on MDA-MB-435 (mda-mb-435) was “Not Active” each time.
For the molecule `Cc1cc2nc3s/c(=C4\C(=O)N(CC(=O)O)c5ccccc54)c(=O)n3c2cc1C`, the inhibition result in assay [1] and in assay [2] was “Active” each time. For the same molecule, the IC50 result is “Not Active” with A549 (a549), 240 µM in the assay with LoVo (setting [6]) and 170 µM in the assay on MDA-MB-435 (setting [7]).

These data come from ChEMBL document CHEMBL1275352, “Selection of evodiamine as a novel topoisomerase I inhibitor by structure-based virtual screening and hit optimization of evodiamine derivatives as antitumor agents” (J Med Chem, 2010).
